Screening data from PubChem.
Rin1-Abl PPI inh: human Rin1-Abl interaction inhibition. P00519+Q13671. TR-FRET Rin1/Abl binding, biochemical. inhibition, % at 7.35 µM. actives 0.4% (n = 360,000); in the data active = inhibition above about 5%, passing the limit was not always enough
Neddylation inh: cullin neddylation inhibition; AID 651699; TR-FRET cullin neddylation, biochemical; P61081+Q13564; inhibition, % at 25 µM; actives 0.58% (n = 360,000); in the data active = inhibition above about 36%
HNF4A DNA FP: change in binding of human HNF4 alpha to DNA | P41235 | HNF4a-FITC DNA binding, fluorescence polarization, 1 h | activity change, % at 10 µM | actives 0.3% (n = 360,000); in the data active = activity change above about 30%, passing the limit was not always enough
TPT1 inhibitor: blocks Candida albicans tRNA 2'-phosphotransferase; recombinant caTPT1, FP RNA substrate dephosphorylation; inhibition, % at 5 µM; actives 0.81% (n = 300,000);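 active = inhibition above the mean of all tested compounds plus 3 SD, set per screening campaign, cut at about 24% in these data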;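 note: plate controls were DMSO alone for no effect and ferristatin control at 100 nM for full effect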
Rpn11 inh: Rpn11 (human) deubiquitinase inhibition; actives 0.59% (n = 360,000); human 26S proteasome, Ub4-pepOG fluorescence polarization; 20S core pre-blocked with epoxomicin; inhibition, % at 20 µM;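 active = inhibition at 20 µM, scaled to each plate's controls, above about 33%, limit read from the data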
CSN inh: CSN deneddylation inhibition. Q92905. Purified CSN, SCF-Nedd8-OG deneddylation, fluorescence polarization. inhibition, % at 12.5 µM. actives 0.38% (n = 360,000). AID 651999;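 active = pattern-corrected inhibition above about 35%, with an unprinted fluorescence ratio check between 0.5 and 1.5, limit read from the data, passing the limit was not always enough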;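 note: 0% = enzyme with substrate and 100% = substrate without enzyme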
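Detection – fluorescence polarization · System – HEK293T-derived human Csn5 enzyme · Controls – substrate-only high control, full reaction low control · Timing – 90 min, room temperature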
TPT1 inh confirm: TPT1 (C. albicans) inhibition, confirmation. recombinant caTPT1, fluorescence polarization, RNase T1 coupled. AID 2149. inhibition, % at 5 µM. shares compounds with TPT1 inhibitor. actives 74% (n = 2,400);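 active = inhibition above the primary screen limit, the mean inhibition of all tested compounds plus 3 SD, cut at about 25% in these data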
RNase T1 counter: RNase T1 inhibition in TPT1 counter-screen; shares compounds with TPT1 inhibitor; RNase T1 cleavage, fluorescence polarization, 1536-well; inhibition, % at 5 µM; actives 83% (n = 2,400); AID 2153;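 active = inhibition above the solvent-only control well mean plus 3 SD, limit set per screening run, cut at about 23% in these data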;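 note: plate controls were DMSO wells with enzyme for no effect and wells without RNase T1 for full effect; inhibitors block cleavage so intact labeled substrate keeps polarization high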
* marks the source's active call; other numbers are inactive results; / = no result given; ! = not confirmed by another sample. In the library only some 2.4% were active in any assay of this set; here they are far more common.

SMILES | Rin1-Abl PPI inh | Neddylation inh | HNF4A DNA FP | TPT1 inhibitor | Rpn11 inh | CSN inh | others
Cc1cc(C)c(S(=O)(=O)N2Cc3ccccc3-n3nncc3C2)c(C)c1 | -2 | 11 | 0 | / | 3 | -2
COc1cc(C(c2c(C)[nH]n(-c3ccccc3)c2=O)c2c(C)[nH]n(-c3ccccc3)c2=O)cc(OC)c1OC | 9.7* | -17 | -2 | 1 | 24 | 0
COc1ccc([N+](=O)[O-])cc1N=Cc1c(O)n(CCc2ccccc2)c(=O)n(C(C)C)c1=O | -5 | -53 | 2 | 38* | 13 | 6 | TPT1 inh confirm=6;RNase T1 counter=15
Cc1ccccc1-n1c(O)c(C=Nc2ccc3c(c2)OCO3)c(=O)[nH]c1=O | 0 | -4 | 0 | 4 | -3 | 0
COC(=O)C1=Nc2ccccc2/C1=C\c1c(O)n(-c2ccc(Br)cc2)c(=O)[nH]c1=O | -1 | -6 | 3 | 27* | 15 | 5 | TPT1 inh confirm=33*;RNase T1 counter=44*
CCOc1ccc(-n2c(O)c(C=Nc3ccc(N(CC)CC)cc3)c(=O)[nH]c2=O)cc1 | -5 | -36 | 5 | 31* | -50 | -7 | TPT1 inh confirm=42*;RNase T1 counter=56*
C[C@@H]1COc2cccc(N3CCN(C)CC3)c2S(=O)(=O)N1 | / | 0 | 0 | / | / | -3
Cc1cc(C)cc(-n2c(C)cc(/C=C3\C(=O)NC(=O)N(C)C3=O)c2C)c1 | -3 | -5 | 1 | 5 | 7 | -2
C[C@H]1COc2cc(N3CCN(C)CC3)ccc2S(=O)(=O)N1 | / | 1 | -2 | / | / | 0
COC(=O)C(O)(c1c(C)[nH]n(-c2ccccc2)c1=O)C(F)(F)F (stereo not given) | -2 | -2 | 5 | 3 | 3 | -3
CCn1c(O)c(C(=O)CC2NCCc3ccccc32)c(=O)n(CC)c1=S (stereo not given) | -6 | -24 | 36 | 62* | 110* | 19 | TPT1 inh confirm=56*;RNase T1 counter=68*
COc1cc2c(cc1O)C[C@H]1NCCc3cc4c(c-2c31)OCO4 | 1 | 24* | -11 | -1 | -1 | 1
CCN(CC)c1ccc(N=Cc2c(O)n(-c3ccccc3C)c(=O)[nH]c2=O)cc1 | 4 | -18 | 14 | 69* | 64* | 13 | TPT1 inh confirm=72*;RNase T1 counter=84*
CCN(CC)c1ccc(N=Cc2c(O)[nH]c(=O)[nH]c2=O)cc1 | 6 | -36 | 6 | 14 | / | 7
CN1C(=O)N(C)C(=O)C2(Cc3cc(NC(=O)c4ccc(F)cc4)ccc3N3CCCC32)C1=O (stereo not given) | 4 | 30 | 13 | 30* | 25 | 8 | TPT1 inh confirm=23;RNase T1 counter=37*
C[C@]12CC[C@@H](O)CC1=CCC1C2CC[C@@]2(C)C1CC[C@@H]2O (stereo not given in full) | -2 | -3 | 3 | / | -4 | -6
COc1ccc2[nH]cc(C3=CCNCC3)c2c1 | / | / | / | 52* | / | / | TPT1 inh confirm=61*;RNase T1 counter=72*
C[C@]12CCC3C(CC[C@H]4C[C@@H](O)[C@H](O)C[C@]34C)C1CC[C@@H]2O (stereo not given in full) | 1 | -2 | -1 | / | 1 | 1
CC(C)C(O)(C(=O)OCC1=CCN2CCC(O)C12)C(C)O (stereo not given) | 1 | -6 | 4 | / | 6 | -7
CCCCn1c(=O)c(C(=O)Nc2ccccc2C)c(O)c2ccccc21 | -4 | 8 | 39* | 0 | -14 | 2
CC(C)n1c(=O)c(C=Nc2ccc(Cl)cc2)c(O)n(Cc2ccco2)c1=O | / | / | / | 22 | / | /
O=C1OC(c2ccc([N+](=O)[O-])cc2)=N/C1=C/N1CC2CC(C1)c1cccc(=O)n1C2 (stereo not given) | -3 | -21 | 3 | 34* | 8 | -1 | TPT1 inh confirm=42*;RNase T1 counter=54*
COC(=O)Cn1cc(/C=C2\C(=O)NC(=O)N(c3ccc(OC)cc3)C2=O)c2ccccc21 | 2 | 0 | -1 | 25* | 10 | 0 | TPT1 inh confirm=-13;RNase T1 counter=4
CCCc1cc(=O)oc2cc(OCC(=O)N3CCC(C(=O)O)(c4ccccc4)CC3)ccc12 | -3 | 41* | 1 | -3 | -2 | 3
COCCN1C(=O)NC(=O)/C(=C\c2ccc(F)cc2)C1=O | 1 | -8 | 1 | 3 | 2 | -2
SMILES | Rin1-Abl PPI inh | Neddylation inh | HNF4A DNA FP | TPT1 inhibitor | Rpn11 inh | CSN inh | others
NC(Cc1cc(O)c(O)cc1O)C(=O)O (stereo not given) | / | / | / | 31* | / | /
CCCNC(=O)c1c(N)n(CC2CCCO2)c2nc3ccccc3nc12 (stereo not given) | 3 | / | -2 | 1 | 9 | 40*
COCCNC(=O)Cn1cc(/C=C2\C(=O)NC(=O)N(c3ccccc3F)C2=O)c2ccccc21 | 2 | 6 | -1 | 27* | 5 | -2 | TPT1 inh confirm=10;RNase T1 counter=19
COC(=O)C1=C(c2ccc(Cl)c(C(F)(F)F)c2)C[C@@H]2CC[C@H]1N2C(=O)N1CCC(C)CC1 | -1 | -16 | 4 | / | 5 | -2
O=C(NCC1=C(c2cccc3ccccc23)C[C@@H]2CC[C@H]1N2Cc1ccco1)c1cccs1 | -2 | 7 | -8 | / | -22 | 5
Cc1ccnc(NC(=O)CCCc2ccc(N(CCCl)CCCl)cc2)n1 | 3 | -11 | 9 | / | -1 | 84*
COc1ccc(OC(=O)N(C)C[C@@H]2OCc3cnnn3CCCC(=O)N([C@H](C)CO)C[C@H]2C)cc1 | 0 | 0 | 1 | / | 0 | -1
CC(C)c1ccc(N2C(=O)NC(=O)/C(=C\C=C\c3ccco3)C2=O)cc1 | / | / | / | 130* | / | / | TPT1 inh confirm=110*;RNase T1 counter=106*
ClCCN(CCCl)c1ccc(C=Cc2ccncn2)cc1 | -9 | 37 | 31 | / | / | 15
Cc1ccc(S(=O)(=O)N2Cc3cc(-c4ccccc4)ccc3-n3nncc3C2)cc1 | -1 | 0 | 48* | / | 4 | 2
C[CH2][Hg][S]c1ccccc1C(=O)O | -4 | -9 | 4 | -4 | 9 | -3
O=S(=O)(c1cc(Cl)cc(Cl)c1)N1Cc2cc(-c3ccccc3)ccc2-n2nncc2C1 | 3 | -54 | -1 | / | 9 | -2
O=C1CC(=O)N(c2ccccc2F)C(=O)N1 | 6 | -3 | 4 | 9 | 3 | 1
CCN(CC)c1ccc(N=Cc2c(O)n(Cc3ccccc3)c(=O)[nH]c2=O)cc1 | 3 | 22 | 13 | 23 | 6 | -3
O=C1CC(=O)N(c2ccc(Cl)cc2Cl)C(=O)N1 | -3 | -4 | 9 | 37* | 36 | 16 | TPT1 inh confirm=16;RNase T1 counter=25*
Cn1cc(C=C(C#N)C#N)c2ccccc21 | -4 | -118 | 10 | 2 | / | 36*
CCN(CC)c1ccc(N=Cc2c(O)n(-c3ccccc3)c(=O)[nH]c2=O)cc1 | 4 | -18 | 0 | 39* | -1 | 7 | TPT1 inh confirm=59*;RNase T1 counter=71*
CCn1c(O)c(/C=N/N2CCOCC2)c(=O)n(CC)c1=S | 1 | -10 | 4 | 23 | 4 | 0
O=C1NC(=O)N(c2ccccc2F)C(=O)/C1=C/c1ccc(Sc2nc3ccccc3[nH]2)o1 | 0 | -5 | 14 | 1 | 83* | 29
